Key:
[1] = tested on: DNA topoisomerase 1 (Bos taurus); experiment: Effect on Topo-I-mediated relaxation of supercoiled pUC19 plasmid DNA in calf thymus at 100 uM
HT-29 [2] = experiment: Antitumor activity was measured on HT-29 xenografts after 0.32 mg/kg ip dose.; assay type: functional, Homo sapiens; settings: route intraperitoneal
In short: (§1)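 Female NCr nu/nu athymic mice, 4-6 weeks old, given sc HT-29 cells (5 × 10^6/animal, left dorsum). Randomised at day 10 at about 175 mm³ mean tumour (5/treated group, 10 controls). Drug in DMSO (3%)/Tween 20 (2%)/0.9% NaCl given ip daily, 4 days on/3 off, ×3 (12 injections). Caliper volume (w²l)/2 three times weekly with body weight. T-C delay in days to reach 250% of starting volume.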

HT-29 [3] = experiment: Antitumor activity was measured on HT-29 xenografts after 0.625 mg/kg ip dose; toxic dose; assay type: functional, organism-based; design: dose 0.625 mg/kg; settings: Homo sapiens
In short: as §1

K562 = experiment: Antiproliferative activity measured against K562adr leukemia cells.; assay type: functional, cell-based; settings: Homo sapiens
In short: (§2)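 Cells seeded 24 h before treatment (3000/well A427, MCF7mdr, K562adr; 1500/well PC-3) in DMEM with 10% heat-inactivated FCS, penicillin/streptomycin, 2 mM glutamine. Drug from DMSO (0.1% final) at 5 × 10^-13 to 1 × 10^-6 M final, 72 h exposure. Viability by WST-1 formazan colorimetry. Two experiments, eight determinations per concentration. IC50 by linear regression on linear part of sigmoid.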

MCF7 = experiment: Antiproliferative activity measured against MCF-7-mdr cells.; assay type: functional, cell-based; settings: Homo sapiens
In short: as §2

PC-3 = experiment: Antiproliferative activity measured against PC-3 human prostate adenocarcinoma; assay type: functional, cell-based; settings: PC-3, Prostate gland
In short: as §2

HT-29 [4] = experiment: Antitumor activity was measured on HT-29 xenografts after 0.16 mg/kg ip dose.; assay type: functional, Homo sapiens; settings: route intraperitoneal
In short: as §1

A-427 = experiment: Antiproliferative activity measured against A427 human lung carcinoma; assay type: functional, cell-based
In short: as §2

HT-29 [5] = experiment: Antitumor activity was measured on HT-29 xenografts after 0.625 mg/kg ip dose; td = 'toxic dose'; assay type: functional, organism-based; design: dose 0.625 mg/kg; settings: Homo sapiens
In short: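 Female NCr nu/nu athymic mice, 4-6 weeks old, bearing sc HT-29 tumours (5 × 10⁶ cells, left dorsal surface). Dosing began at about 175 mm³ (day 10), 5 mice per group and 10 controls. Drug given ip in DMSO (3%)/Tween 20 (2%)/0.9% NaCl, daily 4 days on/3 off, three cycles. Calipers three times weekly; T-C growth delay in days to reach 250% of starting volume.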

HT-29 [6] = experiment: Antitumor activity was measured on HT-29 xenografts after 0.625 mg/kg ip dose.; assay type: functional, Homo sapiens; settings: route intraperitoneal
In short: as §1

HT-29 [7] = experiment: Antitumor activity was measured on HT-29 xenografts after 1.25 mg/kg ip dose.; assay type: functional, Homo sapiens; settings: route intraperitoneal
In short: as §1

HT-29 [8] = experiment: Antitumor activity was measured on HT-29 xenografts after 2.5 mg/kg ip dose; td =' toxic dose'; assay type: functional, organism-based; design: dose 2.5 mg/kg; settings: Homo sapiens
In short: as §1

HT-29 [9] = experiment: Antitumor activity was measured on HT-29 xenografts after 1.25 mg/kg ip dose; td = ' toxic dose'; assay type: functional, organism-based; design: dose 1.25 mg/kg; settings: Homo sapiens
In short: as §1

Row | SMILES | Relaxed DNA [1] | IC50 (K562) | IC50 (MCF7) | IC50 (PC-3) | IC50 (A-427) | also measured
1 | CC[C@@]1(O)CC(=O)OCc2c1cc1n(c2=O)Cc2cc3ccccc3nc2-1 | 45% | – | – | – | – | –
2 | CCC1(O)CC(=O)OCc2c1cc1n(c2=O)Cc2cc3cc(OC)c(F)cc3nc2-1 (stereo unspecified) | 26% | 18 nM | 2.2 nM | < 0.001 nM | 0.0083 nM | Tumor growth delay (HT-29 [2]): 12 days; Tumor growth delay (HT-29 [3]): Toxic; Tumor growth delay (HT-29 [4]): 4 days
3 | COc1cccc2c1C(=O)c1c(O)c3c(c(O)c1C2=O)C[C@@](O)(C(=O)CO)C[C@@H]3O[C@H]1C[C@H](N)[C@H](O)[C@H](C)O1 [DOXORUBICIN] | – | 15000 nM | – | 390 nM | – | –
4 | CCC1(O)CC(=O)OCc2c1cc1n(c2=O)Cc2cc3cc4c(cc3nc2-1)OCCO4 (stereo unspecified) | 50% | – | – | – | – | –
5 | CCC1(O)CC(=O)OCc2c1cc1n(c2=O)Cc2cc3cc(F)c(F)cc3nc2-1 (stereo unspecified) | 56% | 66 nM | – | 0.001 nM | 0.1 nM | Tumor growth delay (HT-29 [2]): 25 days; Tumor growth delay (HT-29 [5]): Toxic dose; Tumor growth delay (HT-29 [4]): 8 days
6 | CC[C@@]1(O)C(=O)OCc2c1cc1n(c2=O)Cc2cc3c(CN(C)C)c(O)ccc3nc2-1 [TOPOTECAN] | – | 1100 nM | 420 nM | 160 nM | 49 nM | –
7 | CCc1c2c(nc3ccccc13)-c1cc3c(c(=O)n1C2)COC(=O)CC3(O)CC (stereo unspecified) | 34% | 33 nM | 21 nM | 28 nM | – | –
8 | CCC1(O)CC(=O)OCc2c1cc1n(c2=O)Cc2cc3cc(C)c(Cl)cc3nc2-1 (stereo unspecified) | 59% | 2.9 nM | – | 3.6 nM | 0.031 nM | –
9 | COc1cc([C@@H]2c3cc4c(cc3[C@@H](O[C@@H]3O[C@@H]5CO[C@@H](C)O[C@H]5[C@H](O)[C@H]3O)[C@H]3COC(=O)[C@H]23)OCO4)cc(OC)c1O [ETOPOSIDE] | – | – | 67000 nM | 2300 nM | – | –
10 | CCC1(O)CC(=O)OCc2c1cc1n(c2=O)Cc2cc3cc(Cl)ccc3nc2-1 (stereo unspecified) | 57% | 2.6 nM | 1.3 nM | 18 nM | 0.36 nM | –
11 | CCC1(O)CC(=O)OCc2c1cc1n(c2=O)Cc2cc3cc(F)c(Cl)cc3nc2-1 (stereo unspecified) | 61% | 20 nM | 1.7 nM | 12 nM | 0.023 nM | Tumor growth delay (HT-29 [2]): 1 days; Tumor growth delay (HT-29 [6]): 2 days; Tumor growth delay (HT-29 [7]): 7 days; Tumor growth delay (HT-29 [8]): Toxic dose
12 | CCC1(O)CC(=O)OCc2c1cc1n(c2=O)Cc2cc3cc4c(cc3nc2-1)OCO4 (stereo unspecified) | 58% | 37 nM | 0.55 nM | < 0.001 nM | 0.62 nM | –
13 | CC[C@@]1(O)C(=O)OCc2c1cc1n(c2=O)Cc2cc3ccccc3nc2-1 [CAMPTOTHECIN] | – | 57 nM | 3.1 nM | 57 nM | 24 nM | Tumor growth delay (HT-29 [6]): 4 days; Tumor growth delay (HT-29 [9]): Toxic
14 | CCC1(O)CC(=O)OCc2c1cc1n(c2=O)Cc2cc3ccccc3nc2-1 (stereo unspecified) | 60% | 47 nM | 21 nM | 60 nM | 12 nM | –
15 | CC[C@]1(O)CC(=O)OCc2c1cc1n(c2=O)Cc2cc3ccccc3nc2-1 | 100% | – | – | – | – | –
16 | CCC1(O)CC(=O)OCc2c1cc1n(c2=O)Cc2cc3cc(C)c(F)cc3nc2-1 (stereo unspecified) | 18% | 14 nM | 0.01 nM | < 0.001 nM | 0.00081 nM | Tumor growth delay (HT-29 [2]): 7 days; Tumor growth delay (HT-29 [3]): Toxic; Tumor growth delay (HT-29 [4]): 4 days
17 | CCC1(O)CC(=O)OCc2c1cc1n(c2=O)Cc2cc3cc(F)ccc3nc2-1 (stereo unspecified) | 47% | 63 nM | – | 0.58 nM | 7.7 nM | –

Source: ChEMBL document CHEMBL1131448 (J Med Chem, 1998)
